According to BindingDB's records for doi:10.1021/jm030311v (Southern Research Institute, 2004):

Tests used:
[1] = molecular target: Kappa-type opioid receptor (Cavia porcellus, UniProt P41144); experiment: Apparent binding affinity of compound was determined by antagonism towards Opioid receptor kappa 1 in [35S]GTP-gamma-S, binding assay in guinea pig caudate
Mu-type opioid receptor [2] = molecular target: T1, Mu-type opioid receptor (Cavia porcellus, UniProt P97266); experiment: Apparent binding affinity of compound was determined by antagonism towards Opioid receptor mu 1 in [35S]GTP-gamma-S, binding assay in guinea pig caudate
T1 sequence (P97266 whole entry): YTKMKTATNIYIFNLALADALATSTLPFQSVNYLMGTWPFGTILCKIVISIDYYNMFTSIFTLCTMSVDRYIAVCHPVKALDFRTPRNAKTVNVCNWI

[3] = Inhibitory concentration required for 50% inhibition of antagonism towards opioid receptor delta 1 in [35S]GTP-gamma-S, binding assay in guinea pig caudate
[4] = Apparent antagonist activity determined by measuring the ability to inhibit stimulation of [35S]GTP-gamma-S, binding to opioid receptor delta 1 in guinea pig caudate membranes
Mu-type opioid receptor [5] = molecular target: T1, Mu-type opioid receptor; experiment: Agonistic activity towards Opioid receptor mu 1 was determined in [35S]GTP-gamma-S, binding assay in guinea pig caudate
Summary of the method: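 Guinea pig caudate membranes (10-20 µg protein) incubated 3 h at 22 °C in Tris-HCl pH 7.4 containing 100 mM NaCl, 10 mM MgCl2, 1 mM EDTA, 100 µM GDP and 0.05-0.1 nM [35S]GTP-γ-S, then filtered and counted. Nonspecific binding defined with 10 µM GTP-γ-S. Site isolation used CTAP, nor-BNI, NTI or TIPP. […] Three experiments pooled; logistic fit.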

Kappa-type opioid receptor, sequence (P41144 whole entry): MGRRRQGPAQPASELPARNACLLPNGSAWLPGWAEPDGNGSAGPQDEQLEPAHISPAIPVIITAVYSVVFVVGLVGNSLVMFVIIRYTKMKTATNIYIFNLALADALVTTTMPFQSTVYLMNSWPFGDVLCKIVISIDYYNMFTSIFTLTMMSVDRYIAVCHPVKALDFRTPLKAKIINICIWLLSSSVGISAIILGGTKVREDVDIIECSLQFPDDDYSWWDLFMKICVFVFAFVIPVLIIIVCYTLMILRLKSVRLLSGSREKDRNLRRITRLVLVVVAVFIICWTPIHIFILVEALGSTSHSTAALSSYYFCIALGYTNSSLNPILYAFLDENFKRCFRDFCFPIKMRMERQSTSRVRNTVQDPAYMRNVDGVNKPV

Question: For `CN1CC[C@]23c4c5ccc(O)c4O[C@H]2c2ncc(-c4ccc(Cl)cc4)cc2C[C@@]3(O)C1C5` [6-(4-chlorophenyl)-19-methyl-(2S,10R)-11-oxa-8,19-diazahexacyclo[10.9.1.01,10.02,18.04,9.016,22]docosa-4(9),5,7,12,14,16(22)-hexaene-2,13-diol], which Ki [1] is on record?
Answer: 767 nM

Question: And the Ki (Mu-type opioid receptor [2])?
Answer: > 1000 nM

Question: Which IC50 [3] does the source give for `CN1CC[C@]23c4c5ccc(O)c4O[C@H]2c2ncc(-c4ccc(Br)cc4)cc2C[C@H]3C1C5` [6-(4-bromophenyl)-19-methyl-(2R,10R)-11-oxa-8,19-diazahexacyclo[10.9.1.01,10.02,18.04,9.016,22]docosa-4(9),5,7,12,14,16(22)-hexaen-13-ol] here?
Answer: 55 nM

Question: With `CN1CC[C@]23c4c5ccc(O)c4O[C@H]2c2ncccc2C[C@H]3C1C5` [19-methyl-(2R,10R)-11-oxa-8,19-diazahexacyclo[10.9.1.01,10.02,18.04,9.016,22]docosa-4(9),5,7,12,14,16(22)-hexaen-13-ol] as the compound, how does the Ki [4] read?
Answer: 595 nM

Question: For `CN1CC[C@]23c4c5ccc(O)c4O[C@H]2c2ncc(-c4ccc(Cl)cc4)cc2C[C@H]3C1C5` [6-(4-chlorophenyl)-19-methyl-(2R,10R)-11-oxa-8,19-diazahexacyclo[10.9.1.01,10.02,18.04,9.016,22]docosa-4(9),5,7,12,14,16(22)-hexaen-13-ol], which Ki [4] is on record?
Answer: 11 nM

Question: With `CN1CC[C@]23c4c5ccc(O)c4O[C@H]2c2ncc(-c4ccc(Cl)c(Cl)c4)cc2C[C@H]3C1C5` [6-(3,4-dichlorophenyl)-19-methyl-(2R,10R)-11-oxa-8,19-diazahexacyclo[10.9.1.01,10.02,18.04,9.016,22]docosa-4(9),5,7,12,14,16(22)-hexaen-13-ol] as the compound, how does the IC50 [3] read?
Answer: 74 nM

Question: For `C[C@@H](NC(=O)[C@@H](N)Cc1ccc(O)cc1)C(=O)NCC(=O)N(C)[C@@H](Cc1ccccc1)C(=O)NCCO` [[tyrosyl-3,5-3H(N)]-D-Ala2-Mephe4-glyol5-enkephalin], which EC50 (Mu-type opioid receptor [5]) is on record?
Answer: 414 nM

Question: For `CN1CC[C@]23c4c5ccc(O)c4O[C@H]2c2ncc(-c4ccccc4)cc2C[C@@]3(O)C1C5` [19-methyl-6-phenyl-(2S,10R)-11-oxa-8,19-diazahexacyclo[10.9.1.01,10.02,18.04,9.016,22]docosa-4(9),5,7,12,14,16(22)-hexaene-2,13-diol], which IC50 [3] is on record?
Answer: 920 nM

Question: Which Ki [4] does the source give for `Oc1ccc2c3c1OC1c4ncc(-c5ccc(Cl)cc5)cc4C[C@@]4(O)[C@@H](C2)N(CC2CC2)CC[C@]314` (stereo partly drawn) [5'-(Chlorophenyl)-17-(cyclopropylmethyl) -6,7-didehydro-3,14-dihydroxy-4,5alpha-epoxypyrido-[2',3':6,7]morphinan] here?
Answer: 0.18 nM

Question: With `Oc1ccc2c3c1O[C@H]1c4ncc(-c5ccc(Cl)cc5)cc4C[C@H]4C(C2)N(CC2CC2)CC[C@]314` [6-(4-chlorophenyl)-19-cyclopropylmethyl-(2R,10R)-11-oxa-8,19-diazahexacyclo[10.9.1.01,10.02,18.04,9.016,22]docosa-4(9),5,7,12,14,16(22)-hexaen-13-ol] as the compound, how does the Ki [4] read?
Answer: 1.6 nM

Question: For `CN1CC[C@]23c4c5ccc(O)c4O[C@H]2c2ncc(-c4ccc(Cl)cc4Cl)cc2C[C@H]3C1C5` [6-(2,4-dichlorophenyl)-19-methyl-(2R,10R)-11-oxa-8,19-diazahexacyclo[10.9.1.01,10.02,18.04,9.016,22]docosa-4(9),5,7,12,14,16(22)-hexaen-13-ol], which Ki [4] is on record?
Answer: 1.1 nM
